RGS4 pot: RGS4 potentiators or activators, primary screen, cell-based, HEK293 M3R inducible RGS4, calcium flux | 310,000 tested, 0.92% active | B-score at 10 µM | carbachol calcium flux Fluo4; active compounds read low;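 active = B-score of the integrated calcium signal more than 4 SD below the library mean, with starting fluorescence not abnormally high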;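 note: negative B-score means reduced calcium response which marks RGS4 activation or potentiation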
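System: HEK293 FlpIn-TREx cells, stable M3R, doxycycline-inducible RGS4. Timing: overnight RGS4 induction, 30 min dye load 37 °C, 20 min compound RT. Also added: carbachol, ECmax concentration. Measured by: Fluo4 fluorescence kinetic imaging of calcium. Evaluation: integrated calcium ratio converted to B score.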
MrgX1 antag: antagonists of human MrgX1 receptor, primary screen, HEK293 cells, Fluo-4 calcium flux | BAM8-22 antagonism; active compounds read low | B-score at 10 µM | Mas-related G-protein coupled receptor member X1 (Homo sapiens), Q96LB2 | 310,000 tested, 1.3% active;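 active = calcium-response B-score plate-corrected more than 3 library SD below zero, starting fluorescence within 5 deviations, no agonist response on first addition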;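 note: peak minus trough fluorescence over baseline after final BAM8-22 challenge near maximal dose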
Target sequence (Q96LB2 whole entry, looked up): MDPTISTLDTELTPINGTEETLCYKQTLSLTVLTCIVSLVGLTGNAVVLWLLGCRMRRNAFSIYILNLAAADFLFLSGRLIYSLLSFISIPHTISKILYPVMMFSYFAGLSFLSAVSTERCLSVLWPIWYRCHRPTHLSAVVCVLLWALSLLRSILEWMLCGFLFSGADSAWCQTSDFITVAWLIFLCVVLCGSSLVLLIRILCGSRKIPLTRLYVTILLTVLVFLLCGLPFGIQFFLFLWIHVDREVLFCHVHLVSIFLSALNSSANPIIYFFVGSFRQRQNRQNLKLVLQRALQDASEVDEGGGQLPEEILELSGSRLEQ
RGS4 inh: RGS4 inhibitors, primary screen, cell-based, HEK293 M3R inducible RGS4, calcium flux | Regulator of G-protein signaling 4 (Homo sapiens), P49798 | B-score at 10 µM | Fluo-4 calcium flux; active compounds read high; triggered by carbachol at its EC20 | 310,000 tested, 0.45% active | AID 463165, 2010;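 active = B-score, a plate-corrected calcium signal, over three deviations above library mean, with baseline fluorescence within five deviations of library mean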;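 note: RGS4 expression induced by doxycycline in cells with stable M3 receptor; B-score is computed from the integrated fluorescence ratio over baseline after carbachol; higher B-score means a larger calcium signal and so more RGS4 inhibition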
Target sequence (P49798 whole entry, looked up): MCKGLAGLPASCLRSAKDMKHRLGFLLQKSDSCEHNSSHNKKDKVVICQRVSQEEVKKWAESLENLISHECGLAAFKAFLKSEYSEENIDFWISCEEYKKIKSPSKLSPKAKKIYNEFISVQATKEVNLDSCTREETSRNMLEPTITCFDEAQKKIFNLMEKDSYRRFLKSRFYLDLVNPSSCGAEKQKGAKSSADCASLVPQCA
MrgX1 agonist: agonists of human MrgX1 receptor, primary screen, HEK293 cells, Fluo-4 calcium flux. Mas-related G-protein coupled receptor member X1 (Homo sapiens), Q96LB2. Fluo-4 calcium fluorescence, agonist mode; active compounds read high. B-score at 10 µM. 310,000 tested, 0.44% active. AID 588627, 2011;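 active = calcium response B-score plate-corrected fluorescence ratio at least 3 library SD, with starting fluorescence B-score inside 5 SD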
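Test system: HEK293 cells stably expressing human MrgX1 receptor; amount: 15,000 cells per well; doses: compound delivered in addition one of three; times: overnight plating before 1 h dye loading; detection: Fluo-4 NW calcium-flux fluorescence, kinetic read; read-out basis: B-scored fluorescence response ratio; controls: positive and negative controls per plate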
MrgX1 PAM: positive allosteric modulators of MrgX1, primary screen, HEK293 cells, Fluo-4 calcium flux. Mas-related G-protein coupled receptor member X1 (Homo sapiens), Q96LB2. FDSS; active compounds read high. B-score at 10 µM. 310,000 tested, 0.63% active. AID 588675, 2011;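 active = plate-corrected calcium response at least 3 library SD above typical, normal starting fluorescence, not activating the receptor alone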;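 note: compound read alongside a low EC10 to EC30 dose of BAM8-22 agonist; peak minus trough fluorescence over baseline measured at the second addition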
RGS4 activ val: reduced carbachol calcium response, RGS4-induced M3R cells, confirmation, RGS4 activator project, cell-based, HEK293 M3R/RGS4 inducible, calcium flux, duplicate | shares compounds with RGS4 pot | 1,100 tested, 89% active | inhibition, % at 10 µM | AID 602282, 2012 | carbachol calcium flux Fluo4;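 active = inhibition above 3 SD of the buffer control wells, cut at about 41% in these data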;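 note: signal is the integrated peak-minus-minimum Fluo4 fluorescence over baseline ratio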
RGS4 act ctr: RGS4 activator counter-screen hit in non-induced cells. 1,100 tested, 82% active. inhibition, % at 10 µM. AID 602283. shares compounds with RGS4 pot. HEK293 M3R non-induced RGS4, Fluo4 calcium flux; after carbachol challenge at its EC90;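 active = inhibition exceeding 3 SD of buffer-only control wells, cut at about 26% in these data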;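 note: percent drop in integrated peak-minus-baseline over baseline Fluo4 ratio after carbachol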
RGS4 block valid: enhanced carbachol calcium response, M3R/RGS4 cells, RGS4 inhibitor project, cell-based, validation screen, HEK293 M3R/RGS4, calcium flux; shares compounds with RGS4 inh; carbachol calcium Fluo-4 fluorescence; carbachol added at its EC20; 0 = buffer wells, 100 = carbachol control; calcium response, % at 10 µM; 1,700 tested, 65% active; AID 492999, 2010;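 active = duplicate-averaged calcium response above the buffer-only control mean plus 5 SD of those controls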;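 note: integrated fluorescence ratio F max minus min over baseline F0; higher response in RGS4-induced cells means RGS4 inhibition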
M3R Ca ctr: carbachol calcium response in non-induced M3R cells, confirmation, counter-screen for RGS4 inhibitor project, cell-based, HEK293 M3R; carbachol calcium Fluo-4; submaximal (EC20) carbachol stimulus; buffer wells 0%, carbachol control wells 100%; shares compounds with RGS4 inh; AID 493000, 2010; 1,900 tested, 20% active; activity (percent), % at 10 µM; call rule not given here;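 note: RGS4 induction absent so cells express M3R without RGS4; higher means more calcium signal and flags a non-specific hit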
M3R basal Ca ctr: second counter-screen for RGS4 inhibitors: non-induced cells without carbachol. shares compounds with RGS4 inh. 1,900 tested, 22% active. HEK293 M3R/RGS4 non-induced, Fluo-4 calcium, no carbachol; normalised: buffer wells 0%, carbachol wells 100%. calcium response (agonist-mode artifact), % at 10 µM;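 active = duplicate-averaged calcium rise in uninduced cells above buffer wells' mean plus 5 SD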
MrgX1 ant reconf: MrgX1 receptor antagonists, duplicate retest, confirmation, HEK293 cells, Fluo-4 calcium flux; remaining BAM8-22 calcium response % of control (active compounds read low), % at 10 µM; BAM8-22 calcium flux; active compounds read low; 2,300 tested, 19% active; shares compounds with MrgX1 antag;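 active = remaining agonist calcium response no higher than 100% minus 3 SD of agonist-only control wells, with starting fluorescence near control levels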;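 note: agonist BAM8-22 given at a near maximal EC90 to ECmax level; peak minus minimum fluorescence divided by baseline after agonist addition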
HEK293 Ca flux: nonspecific calcium signal in parental HEK293, confirmation, counter-screen for MrgX1 antagonist project, parental HEK293 cells, Fluo-4 calcium flux; fluorescence ratio F(max-min)/F0 at 10 µM; Fluo-4 calcium fluorescence, FDSS; 4,000 tested, 2% active; shares compounds with MrgX1 antag;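 active = duplicate-averaged calcium fluorescence ratio at least three times the standard deviation of buffer wells, a nonspecific response in parental cells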
HEK293 Ca counter: calcium response in parental HEK293 cells, primary screen, counter-screen for MrgX1 allosteric activator project, cell-based, Fluo-4 calcium flux, duplicate; shares compounds with MrgX1 antag; AID 624114, 2012; Fluo-4 fluorescence ratio; active compounds read high; fluorescence ratio F(max-min)/F0 at 10 µM; 4,000 tested, 0.4% active;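 active = calcium fluorescence ratio, averaged over duplicates, at least 3 SD of the buffer-well ratio, meaning a nonspecific response in receptor-free cells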;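 note: untransfected parental HEK293 lacking MrgX1 used as counterscreen for MrgX1 allosteric activators; fluorescence change taken during the second addition on a kinetic imager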
HEK293 Ca cntr2: calcium response in parental HEK293 cells, primary screen, counter-screen for MrgX1 agonist project, cell-based, Fluo-4 calcium flux, duplicate, agonist mode. shares compounds with MrgX1 antag. Fluo-4 calcium fluorescence (FDSS); active compounds read high. fluorescence ratio F(max-min)/F0 at 10 µM. 4,000 tested, 8.7% active. AID 624115, 2012;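 active = calcium fluorescence ratio at least three times the spread of buffer wells, meaning a non-specific response in parental cells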
Hits are given with their value; - = inactive; . = no result shown. Most compounds without a hit are left out; they make up all but 3.5% or so of the library.

SMILES	RGS4 pot	MrgX1 antag	RGS4 inh	MrgX1 agonist	MrgX1 PAM	RGS4 block valid	M3R Ca ctr	M3R basal Ca ctr	others
CN1CCc2cc3c(c4c2C1Cc1ccccc1-4)OCO3 (centres undefined)	-7.8	-6.6	-	-	-	.	.	.	RGS4 activ val=-;RGS4 act ctr=-;MrgX1 ant reconf=-;HEK293 Ca flux=-;HEK293 Ca counter=-;HEK293 Ca cntr2=-
CCn1cc(/C=c2/sc3n(c2=O)C2c4ccccc4OC(C)(N=3)C2C(=O)OC)c(C)n1 (centres undefined)	-	-	-	-	-	.	.	.
COc1ccc(C(CNC(=O)c2ccc3c(c2)CCC3)N(C)C)cc1 (centres undefined)	-	-	-	-	-	.	.	.
COc1cccc(N2C(=O)NC(=O)/C(=C/c3ccc([N+](=O)[O-])s3)C2=O)c1	-	-	10.2	-	-	20.5%	35.0%	-
CCNc1nc(NC(C)(C)C)nc(SC)n1	-	-	-	-	-	.	.	.
O=C1NC(=S)NC(=O)C1=Cc1ccc(Br)s1	-	-	22	-	-	78%	-	18%
COc1ccccc1N1C(=O)NC(=O)/C(=C\c2cnn(-c3ccccc3)c2)C1=O	-	-	-	-	-	.	.	.
c1ccc(-c2nnc(C3CC(c4cccnc4)=NO3)o2)cc1 (centres undefined)	-	-	-	-	-	.	.	.
O=c1[nH]c(=O)n(CCC2=CCCCC2)c(O)c1/C=N/Nc1cccc2ccccc12	-	-	5.7	-	-	9.0%	-	-
O=C1NC(=O)N(C2CCCCC2)C(=O)C1C1c2ccccc2C(=O)N1Cc1ccccc1 (centres undefined)	-	-	-	-	-	.	.	.
Cc1ccc(-n2nc(C)c(C3C(C#N)=C(N)Oc4c3c(=O)oc3ccccc43)c2Cl)cc1 (centres undefined)	-	.	-	.	.	.	.	.
COc1ccc(N2C(=O)NC(=O)/C(=C\c3ccc([N+](=O)[O-])s3)C2=O)cc1	-	-	5.24	-	-	22.5%	-	-
Cc1nn(Cc2ccccc2)c(C)c1C=C1C(=O)NC(=O)NC1=O	-	-	-	-	-	-	-	-
O=C(c1cc(S(=O)(=O)N2CCC3(CC2)OCCO3)ccc1F)N1CCC2(CC1)OCCO2	-	-	-	-	-	.	.	.
CC1(C(O)(C#CCN2CCCCC2)c2ccccc2)CCCC1 (centres undefined)	-7.6	-	-	-	-	.	.	.	RGS4 activ val=93;RGS4 act ctr=89
CN1C(=O)NC(=O)/C(=C/c2ccc([N+](=O)[O-])s2)C1=O	-	-	7.2	-	-	14%	-	-
COC(=O)C1=C(c2ccccc2)C[C@@H]2CC[C@H]1N2C(=O)NC1CCCCC1	-	-	-	-	-	.	.	.
CC12CN3CN(C1)CC(C)(C3)C2=NO	-	-	5.2	-	-	-	-	-
COc1ccc(OC)c(N2C(=O)NC(=O)/C(=C\c3ccc([N+](=O)[O-])s3)C2=O)c1	-	-	8	-	-	18%	-	-
O=C(N/N=C/c1c(O)n(CCc2ccccc2)c(=O)[nH]c1=O)c1ccccc1	-	-5.4	-	-	-	-	-	7.5%
Cc1ccc(N2C(=O)NC(=O)/C(=C/c3cnn(-c4ccc(C)cc4)c3)C2=O)cc1	-	-	4.8	-	-	10%	-	-
COC(=O)C1=C(c2ccc(S(C)(=O)=O)cc2)C[C@@H]2CC[C@H]1N2C(=O)NCCNC(C)=O	-	-	-	-	-	.	.	.
O=C1NC(=O)N(Cc2ccc(F)cc2)C(=O)/C1=C\C=C\c1ccco1	-	-	12	-	8.3	10%	-	12%
CCOC(=O)C1CCN(Cc2ccc(Cl)nc2)CC1	-	-	5.5	-	-	9.5%	30%	-
Cn1cccc1/C=C1/C(=O)NC(=O)N(Cc2ccc(F)cc2)C1=O	-	-	-	-	-	-	-	9.0%
SMILES	RGS4 pot	MrgX1 antag	RGS4 inh	MrgX1 agonist	MrgX1 PAM	RGS4 block valid	M3R Ca ctr	M3R basal Ca ctr	others
CCCNC(=O)N1CCC2(CC1)OCCO2	-	-	-	-	-	.	.	.
COc1ccccc1N1C(=O)NC(=O)/C(=C/c2ccc([N+](=O)[O-])s2)C1=O	-	-	-	-	-	.	-	-
CCCC(CCC)C(=O)OC[N+](C)(C)CCOC(=O)C(O)(c1ccccc1)C1CCCC1 (centres undefined)	-	-	-	-	-	.	.	.
Cc1ccc(NC2=NCCCS2)cc1Cl	-	-	-	-	-	.	.	.
CCNc1cc(N2CCNCC2)ccc1[N+](=O)[O-]	-	-	-	-	-	.	.	.
Cc1cc(C)cc(N2C(=O)NC(=O)/C(=C\C=C\c3ccco3)C2=O)c1	-	-	23	-	-	59%	80%	36%

High-throughput results: PubChem BioAssay, Johns Hopkins Ion Channel Center
